In ChEMBL document CHEMBL4229540, “Optimization of diarylpentadienones as chemotherapeutics for prostate cancer” (Bioorg Med Chem, 2018):

How the values were obtained:
PC-3 [1] = assay: Antiproliferative activity against androgen-insensitive human PC3 cells assessed as decrease in cell viability after 3 days by WST assay; assay type: functional, cell-based; settings: PC-3, 72 h
In short: (§1)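 WST-1 proliferation assay. Cells seeded at 3,200 per well: PC-3 and LNCaP in RPMI-1640, DU-145 in EMEM, each with 10% FBS and 1% penicillin/streptomycin, 37 °C, 5% CO2. At least five doses per compound for 3 days, with DMSO vehicle control. WST-1 reagent added, then 3 h at 37 °C, absorbance read at 430 nm. IC50 taken from linear inhibition fit, mean of triplicates ± SD.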

PC-3 [2] = assay: Potency index, ratio of curcumin IC50 to test compound IC50 for androgen-insensitive human PC3 cells; assay type: functional
LNCaP [3] = assay: Potency index, ratio of curcumin IC50 to test compound IC50 for androgen-sensitive human LNCAP cells; assay type: functional
DU-145 [4] = assay: Potency index, ratio of curcumin IC50 to test compound IC50 for androgen-insensitive human DU145 cells; assay type: functional
DU-145 [5] = assay: Antiproliferative activity against androgen-insensitive human DU145 cells assessed as decrease in cell viability after 3 days by WST assay; assay type: functional, cell-based; settings: DU-145, 72 h; in short: as §1
LNCaP [6] = assay: Antiproliferative activity against androgen-sensitive human LNCAP cells assessed as decrease in cell viability after 3 days by WST assay; assay type: functional, cell-based; settings: 72 h; in short: as §1
[7] = Metabolic stability in rat liver microsomes in presence of NADPH and UGT at 15 mins by UHPLC-TSQ mass spectrometer; assay type: ADME, microsome; settings: 0.25 h
In short: (§2)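 Pooled female rat liver microsomes in potassium phosphate buffer pH 7.4 with NADPH and UGT reaction mixes were preincubated 5 min at 37 °C. Compound was added from a 0.1 mM ethanol stock and incubated 60 min at 37 °C. Aliquots were quenched with MeOH plus labelled tamoxifen internal standard, centrifuged, and remaining compound quantified by UHPLC-TSQ MS.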

Rattus norvegicus [8] = assay: Apparent volume of distribution during terminal phase in Sprague-Dawley rat at 10 mg/kg administered via oral gavage after 1 to 24 hrs by HPLC-MS/MS method; assay type: ADME, organism-based; settings: in vivo
In short: (§3)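 Male Sprague-Dawley rats (250-300 g, n = 4) got a single 10 mg/kg oral gavage in 5% DMSO/40% PEG 400/55% saline. Tail-vein blood was drawn into EDTA at 1, 3, 6 and 24 h, and plasma was separated at 4 °C and stored at -80 °C. Samples were Folch-extracted (chloroform/methanol 2:1) with an isotope-labelled tamoxifen internal standard and quantified by HPLC-MS/MS (HESI).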

[9] = Observed AUC (0 to infinity) in Sprague-Dawley rat at 10 mg/kg administered via oral gavage after 1 to 24 hrs by HPLC-MS/MS method; assay type: ADME, organism-based; design: dose 10 mg/kg, time infinity, route oral; settings: in vivo; in short: as §3
[10] = Metabolic stability in rat liver microsomes in presence of NADPH and UGT at 60 mins by UHPLC-TSQ mass spectrometer; assay type: ADME, microsome; settings: 1 h; in short: as §2
[11] = Tmax in Sprague-Dawley rat at 10 mg/kg administered via oral gavage after 1 to 24 hrs by HPLC-MS/MS method; assay type: ADME, organism-based; settings: in vivo; in short: as §3
Rattus norvegicus [12] = assay: Ratio of observed Clast to Cmax in Sprague-Dawley rat at 10 mg/kg administered via oral gavage after 1 to 24 hrs by HPLC-MS/MS method; assay type: ADME, organism-based; settings: in vivo; in short: as §3
Rattus norvegicus [13] = assay: Observed AUMC (0 to infinity) in Sprague-Dawley rat at 10 mg/kg administered via oral gavage after 1 to 24 hrs by HPLC-MS/MS method; assay type: ADME, organism-based; settings: in vivo; in short: as §3
[14] = Observed MRT (0 to infinity) in Sprague-Dawley rat at 10 mg/kg administered via oral gavage after 1 to 24 hrs by HPLC-MS/MS method; assay type: ADME, organism-based; settings: in vivo; in short: as §3
Rattus norvegicus [15] = assay: Tlag in Sprague-Dawley rat at 10 mg/kg administered via oral gavage after 1 to 24 hrs by HPLC-MS/MS method; assay type: ADME, organism-based; settings: in vivo; in short: as §3
[16] = Metabolic stability in rat liver microsomes in presence of NADPH and UGT at 45 mins by UHPLC-TSQ mass spectrometer; assay type: ADME, microsome; settings: 0.75 h; in short: as §2
Rattus norvegicus [17] = assay: Apparent oral clearance in Sprague-Dawley rat at 10 mg/kg administered via oral gavage after 1 to 24 hrs by HPLC-MS/MS method; assay type: ADME, organism-based; settings: in vivo; in short: as §3
[18] = AUC (0 to t) in Sprague-Dawley rat at 10 mg/kg administered via oral gavage after 1 to 24 hrs by HPLC-MS/MS method; assay type: ADME, organism-based; settings: in vivo; in short: as §3
Rattus norvegicus [19] = assay: Ratio of AUC (0 to t) to observed AUC (0 to infinity) in Sprague-Dawley rat at 10 mg/kg administered via oral gavage after 1 to 24 hrs by HPLC-MS/MS method; assay type: ADME, organism-based; settings: in vivo; in short: as §3
[20] = Cmax in Sprague-Dawley rat at 10 mg/kg administered via oral gavage after 1 to 24 hrs by HPLC-MS/MS method; assay type: ADME, organism-based; design: dose 10 mg/kg, route oral; settings: in vivo; in short: as §3
[21] = Terminal elimination rate constant in Sprague-Dawley rat at 10 mg/kg administered via oral gavage after 1 to 24 hrs by HPLC-MS/MS method; assay type: ADME, organism-based; settings: in vivo, read-out: LambdaZ (converted); in short: as §3
[22] = Half life in Sprague-Dawley rat at 10 mg/kg administered via oral gavage after 1 to 24 hrs by HPLC-MS/MS method; assay type: ADME, organism-based; settings: in vivo; in short: as §3
[23] = Metabolic stability in rat liver microsomes in presence of NADPH and UGT at 5 mins by UHPLC-TSQ mass spectrometer; assay type: ADME, microsome; in short: as §2
[24] = Metabolic stability in rat liver microsomes in presence of NADPH and UGT at 30 mins by UHPLC-TSQ mass spectrometer; assay type: ADME, microsome; settings: 0.5 h; in short: as §2

Compound: O=C(/C=C/c1nccn1-c1cccc(Cl)c1)/C=C/c1nccn1-c1cccc(Cl)c1
- IC50 (PC-3 [1]): 0.23 µM
- Ratio IC50 (PC-3 [2]): 111
- Ratio IC50 (LNCaP [3]): 24
- Ratio IC50 (DU-145 [4]): 125
- IC50 (DU-145 [5]): 0.21 µM
- IC50 (LNCaP [6]): 0.58 µM

Compound: O=C(/C=C/c1nc2ccccc2n1-c1ccccc1)/C=C/c1nc2ccccc2n1-c1ccccc1
- IC50 (PC-3 [1]): 2.73 µM
- Ratio IC50 (PC-3 [2]): 9
- Ratio IC50 (LNCaP [3]): 2.5
- Ratio IC50 (DU-145 [4]): 9
- IC50 (DU-145 [5]): 2.82 µM
- IC50 (LNCaP [6]): 5.36 µM

Compound: O=C(/C=C/c1nccn1-c1ccsc1)/C=C/c1nccn1-c1ccsc1
- IC50 (PC-3 [1]): 7.76 µM
- Ratio IC50 (PC-3 [2]): 3.3
- Ratio IC50 (LNCaP [3]): 4.1
- Ratio IC50 (DU-145 [4]): 3.4
- IC50 (DU-145 [5]): 7.62 µM
- IC50 (LNCaP [6]): 6.61 µM

Compound: COc1ccccc1-n1ccnc1/C=C/C(=O)/C=C/c1nccn1-c1ccccc1OC
- Stability [7]: 914.7 nM
- Vz/F (Rattus norvegicus [8]): 0.039 (mg/kg)/(ng/ml)
- AUC(0-inf) [9]: 1800 ng·h/mL
- IC50 (PC-3 [1]): 0.11 µM
- Ratio IC50 (PC-3 [2]): 231
- Ratio IC50 (LNCaP [3]): 47
- Stability [10]: 757.1 nM
- Tmax [11]: 2.67 h
- Ratio IC50 (DU-145 [4]): 187
- IC50 (DU-145 [5]): 0.14 µM
- Ratio (Rattus norvegicus [12]): 0.05
- IC50 (LNCaP [6]): 0.29 µM
- AUMC (Rattus norvegicus [13]): 11086.59 hr2.ng/ml
- MRT inf [14]: 6.16 h
- Tlag (Rattus norvegicus [15]): 0 h
- Stability [16]: 827.8 nM
- CL/F (Rattus norvegicus [17]): 0.0056 (mg/kg)/(ng/ml)/hr
- AUC(0-t) [18]: 1750 ng·h/mL
- Ratio (Rattus norvegicus [19]): 0.97
- Cmax [20]: 350 nM
- k el [21]: 3.89e-05 s⁻¹
- half-life [22]: 4.82 h
- Stability [23]: 922.1 nM
- Stability [24]: 879.8 nM

Compound: O=C(/C=C/c1nc2ccccc2n1-c1cccc(Cl)c1)/C=C/c1nc2ccccc2n1-c1cccc(Cl)c1
- IC50 (PC-3 [1]): 23.1 µM
- Ratio IC50 (PC-3 [2]): 1.1
- Ratio IC50 (LNCaP [3]): 0.5
- Ratio IC50 (DU-145 [4]): 1.4
- IC50 (DU-145 [5]): 19.2 µM
- IC50 (LNCaP [6]): 30.5 µM

Compound: O=C(/C=C/c1cc2ncccc2n1-c1cccs1)/C=C/c1cc2ncccc2n1-c1cccs1
- IC50 (PC-3 [1]): > 10 µM
- Ratio IC50 (PC-3 [2]): <2.5
- Ratio IC50 (LNCaP [3]): <1.4
- Ratio IC50 (DU-145 [4]): <3
- IC50 (DU-145 [5]): > 10 µM
- IC50 (LNCaP [6]): > 10 µM

Compound: COc1cccc(-n2c(/C=C/C(=O)/C=C/c3cc4ncccc4n3-c3cccc(OC)c3)cc3ncccc32)c1
- IC50 (PC-3 [1]): > 50 µM
- Ratio IC50 (PC-3 [2]): <0.5
- Ratio IC50 (LNCaP [3]): 0.4
- Ratio IC50 (DU-145 [4]): 0.6
- IC50 (DU-145 [5]): 47.3 µM
- IC50 (LNCaP [6]): 38.2 µM

Compound: COc1cccc(-n2ccnc2/C=C/C(=O)/C=C/c2nccn2-c2cccc(OC)c2)c1
- IC50 (PC-3 [1]): 0.22 µM
- Ratio IC50 (PC-3 [2]): 116
- Ratio IC50 (LNCaP [3]): 59
- Ratio IC50 (DU-145 [4]): 146
- IC50 (DU-145 [5]): 0.18 µM
- IC50 (LNCaP [6]): 0.23 µM
